This note sets out measurements from ChEMBL document CHEMBL1127548, “N-benzylnaltrindoles as long-acting delta-opioid receptor antagonists” (J Med Chem, 1994).

The target in assay [1] is Opioid receptors; mu & delta (Homo sapiens) (UniProt P41143+P35372). The experiment in a line: Selectivity ratio is the ratio between delta and mu receptor. It counts as protein assay. Put shortly:
(§1)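 Selectivity ratio is the DADLE IC50 ratio divided by the morphine (δ/μ) or ethylketazocine (δ/κ) IC50 ratio. These IC50 ratios come from smooth muscle with 100 nM antagonist, 15 min. A value of 1 was used wherever an IC50 ratio was <1.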

Assay [2] has as its target Opioid receptors; delta & kappa (Homo sapiens) (UniProt P41145+P41143). The experiment in a line: Selectivity ratio is the ratio between delta and kappa receptor. It is filed as protein assay. Put shortly:
as §1

For assay [3], the target named is Mu-type opioid receptor (Cavia porcellus) (UniProt P97266). Kind of assay: Antagonist potency using morphine at mu-opioid receptor in electrically stimulated guinea pig ileal longitudinal muscle (GPI); IC50 ratio. It is filed as functional. The essentials: (§2)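 Electrically stimulated tissue: agonists were morphine (μ) and ethylketazocine (κ) in guinea pig ileal longitudinal muscle, and DADLE (δ) in mouse vas deferens. Antagonist at 100 nM was incubated 15 min. IC50 ratio is agonist IC50 with antagonist divided by control IC50 in the same preparation, n ≥ 3, ±SE.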

Assay [4] concerns the target Kappa-type opioid receptor (Cavia porcellus) (UniProt P41144). Kind of assay: Antagonist potency was determined using ethylketazocine at kappa-opioid receptor in electrically stimulated guinea pig ileal longitudinal muscle (GPI); IC50 ratio. It counts as functional. Put shortly: as §2
In assay [5] the target is Delta-type opioid receptor (Mus musculus) (UniProt P32300). Kind of assay: Antagonist potency was determined using D-Ala2, D-Leu5 enkephalin28 (DADLE) at delta-opioid receptor in mouse vas deferens (MVD); IC50 ratio. It counts as functional. The essentials:
as §2

For assay [6] the target is unchanged. The experiment in a line: Antagonist potency was determined using […] in delta2-opioid receptor by icv administration in mouse after 24 hr; ED50 ratio. It is filed as functional, organism-based. Put shortly: (§3)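 Mouse abdominal stretch antinociception assay. Antagonist was given icv at 5 nmol, with agonists tested 24 h later. DSLET and DPDPE were given icv; morphine and U50488 were given sc. ED50 ratio is agonist ED50 with antagonist divided by control ED50, with 95% confidence limits.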

For assay [7], the target named is Mu-type opioid receptor (Mus musculus) (UniProt P42866). Kind of assay: Antagonist potency was determined using morphine in mu-opioid receptor by icv administration in mouse after 24 hr; ED50 ratio. It is filed as functional, organism-based. The essentials:
as §3

The target of assay [8] is Kappa-type opioid receptor (Mus musculus) (UniProt P33534). The experiment in a line: Antagonist potency was determined using U-50,488 in kappa-opioid receptor by icv administration in mouse after 24 hr; ED50 ratio. It counts as functional, organism-based. Put shortly:
as §3

In assay [9] the target is Delta-type opioid receptor (Mus musculus) (UniProt P32300). The experiment in a line: Antagonist potency was determined using DPDPE in delta1-opioid receptor by icv administration in mouse after 24 hr; ED50 ratio. It is filed as functional, organism-based. Put shortly:
as §3

SMILES strings stand for the structures.

Sequence of Opioid receptors; delta & kappa (Homo sapiens) (P41143 whole entry, looked up): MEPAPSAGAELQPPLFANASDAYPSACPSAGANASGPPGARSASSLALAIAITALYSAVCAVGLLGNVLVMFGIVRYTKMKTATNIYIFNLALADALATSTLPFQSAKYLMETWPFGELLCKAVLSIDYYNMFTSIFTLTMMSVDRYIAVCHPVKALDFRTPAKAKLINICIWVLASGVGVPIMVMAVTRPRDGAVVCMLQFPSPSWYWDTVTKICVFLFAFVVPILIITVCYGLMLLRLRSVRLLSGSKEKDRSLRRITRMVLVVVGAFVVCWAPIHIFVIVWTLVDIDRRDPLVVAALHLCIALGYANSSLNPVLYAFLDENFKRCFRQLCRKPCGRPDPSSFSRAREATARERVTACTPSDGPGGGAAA
Sequence of Opioid receptors; delta & kappa (Homo sapiens) (P41145 whole entry, looked up): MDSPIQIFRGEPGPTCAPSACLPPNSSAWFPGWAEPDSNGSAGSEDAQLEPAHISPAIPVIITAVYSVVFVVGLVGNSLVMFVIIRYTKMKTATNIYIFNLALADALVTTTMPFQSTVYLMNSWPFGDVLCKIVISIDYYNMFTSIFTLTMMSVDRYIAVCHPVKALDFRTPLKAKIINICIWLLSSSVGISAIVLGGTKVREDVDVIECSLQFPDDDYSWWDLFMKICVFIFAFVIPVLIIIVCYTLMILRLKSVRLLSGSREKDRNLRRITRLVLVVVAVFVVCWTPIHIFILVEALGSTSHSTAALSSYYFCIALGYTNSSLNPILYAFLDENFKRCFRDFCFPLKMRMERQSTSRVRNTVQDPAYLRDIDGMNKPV
Sequence of Delta-type opioid receptor (Mus musculus) (P32300 whole entry): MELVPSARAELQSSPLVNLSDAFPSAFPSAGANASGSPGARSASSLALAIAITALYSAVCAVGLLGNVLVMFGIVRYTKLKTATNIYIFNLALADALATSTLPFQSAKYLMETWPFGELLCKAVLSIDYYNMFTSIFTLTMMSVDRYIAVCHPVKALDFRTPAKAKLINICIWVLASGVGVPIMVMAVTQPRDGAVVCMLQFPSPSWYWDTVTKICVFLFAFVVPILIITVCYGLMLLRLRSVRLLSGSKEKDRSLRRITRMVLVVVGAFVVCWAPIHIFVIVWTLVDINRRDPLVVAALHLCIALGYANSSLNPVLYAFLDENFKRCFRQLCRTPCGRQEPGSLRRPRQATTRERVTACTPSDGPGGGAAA
Sequence of Mu-type opioid receptor (Cavia porcellus) (P97266 whole entry): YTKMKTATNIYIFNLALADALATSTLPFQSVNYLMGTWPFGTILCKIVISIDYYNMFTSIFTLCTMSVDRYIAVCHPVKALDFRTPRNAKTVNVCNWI
Sequence of Kappa-type opioid receptor (Cavia porcellus) (P41144 whole entry): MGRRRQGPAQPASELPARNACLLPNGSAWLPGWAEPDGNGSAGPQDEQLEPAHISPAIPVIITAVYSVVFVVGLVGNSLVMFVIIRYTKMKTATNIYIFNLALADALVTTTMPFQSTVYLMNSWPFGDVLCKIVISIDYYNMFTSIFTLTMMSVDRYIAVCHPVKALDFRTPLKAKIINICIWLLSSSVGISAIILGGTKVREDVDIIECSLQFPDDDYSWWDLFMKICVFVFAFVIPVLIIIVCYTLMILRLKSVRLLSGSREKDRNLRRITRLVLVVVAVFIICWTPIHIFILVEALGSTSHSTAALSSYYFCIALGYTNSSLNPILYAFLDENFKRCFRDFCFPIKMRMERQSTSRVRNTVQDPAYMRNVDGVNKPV
Sequence of Opioid receptors; mu & delta (Homo sapiens) (P35372 whole entry, looked up): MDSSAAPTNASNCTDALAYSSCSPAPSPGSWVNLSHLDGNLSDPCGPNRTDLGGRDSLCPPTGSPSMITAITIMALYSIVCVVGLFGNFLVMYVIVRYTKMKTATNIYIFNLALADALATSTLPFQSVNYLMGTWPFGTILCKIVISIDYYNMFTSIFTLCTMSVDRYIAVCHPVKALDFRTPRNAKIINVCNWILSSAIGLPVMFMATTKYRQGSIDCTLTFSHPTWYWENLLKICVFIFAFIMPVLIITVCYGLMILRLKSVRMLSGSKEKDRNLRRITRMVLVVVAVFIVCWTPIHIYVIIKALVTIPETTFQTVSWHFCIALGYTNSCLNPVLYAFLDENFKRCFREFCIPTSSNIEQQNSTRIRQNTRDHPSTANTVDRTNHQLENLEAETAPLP
Sequence of Opioid receptors; mu & delta (Homo sapiens) (P41143 whole entry, looked up): as the sequence (P41143 whole entry, looked up) above
Sequence of Kappa-type opioid receptor (Mus musculus) (P33534 whole entry): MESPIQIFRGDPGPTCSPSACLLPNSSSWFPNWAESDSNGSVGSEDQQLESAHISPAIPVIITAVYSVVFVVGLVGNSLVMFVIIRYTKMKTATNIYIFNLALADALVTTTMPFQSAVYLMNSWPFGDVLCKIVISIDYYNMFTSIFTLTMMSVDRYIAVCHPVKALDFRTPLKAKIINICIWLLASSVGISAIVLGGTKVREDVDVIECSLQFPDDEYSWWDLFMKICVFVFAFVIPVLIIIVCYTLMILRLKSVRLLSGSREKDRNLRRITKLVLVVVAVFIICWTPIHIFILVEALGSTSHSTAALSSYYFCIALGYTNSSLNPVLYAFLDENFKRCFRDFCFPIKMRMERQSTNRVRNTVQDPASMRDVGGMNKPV
Sequence of Mu-type opioid receptor (Mus musculus) (P42866 whole entry): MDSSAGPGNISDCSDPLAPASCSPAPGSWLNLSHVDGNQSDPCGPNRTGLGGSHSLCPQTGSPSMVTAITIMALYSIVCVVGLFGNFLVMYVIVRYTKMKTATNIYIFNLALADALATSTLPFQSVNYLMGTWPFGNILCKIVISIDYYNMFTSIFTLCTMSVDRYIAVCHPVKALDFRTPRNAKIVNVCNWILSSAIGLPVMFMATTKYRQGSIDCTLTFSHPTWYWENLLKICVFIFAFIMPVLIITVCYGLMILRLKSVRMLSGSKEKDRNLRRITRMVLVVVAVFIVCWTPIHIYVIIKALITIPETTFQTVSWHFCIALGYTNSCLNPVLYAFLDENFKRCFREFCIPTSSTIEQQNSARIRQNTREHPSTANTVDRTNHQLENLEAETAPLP

`O=[N+]([O-])c1ccccc1Cn1c2c(c3ccccc31)C[C@@]1(O)[C@H]3Cc4ccc(O)c5c4[C@@]1(CCN3CC1CC1)[C@H]2O5`: the Selectivity ratio in assay [1] worked out at 13; in assay [2] it was 31. For the same molecule, the Ratio amounted to 2.3 in [3], 0.8 in assay [4] and 31 in assay [5].

For `O=[N+]([O-])c1cccc(Cn2c3c(c4ccccc42)C[C@@]2(O)[C@H]4Cc5ccc(O)c6c5[C@@]2(CCN4CC2CC2)[C@H]3O6)c1`, the Selectivity ratio in [1] and in [2] was 112 in each case. In addition, the Ratio in [3] was determined as 0.9; in assay [4] it was 0.6; in assay [5], 112.

For `Oc1ccc2c3c1O[C@H]1c4[nH]c5ccccc5c4C[C@@]4(O)[C@@H](C2)N(CC2CC2)CC[C@]314`, the Selectivity ratio was found to be 41 in assay [1] and 353 in [2]. For the same molecule, the Ratio amounted to 11.2 in assay [3], 1.3 in assay [4] and 459 in assay [5].

With `Oc1ccc2c3c1O[C@H]1c4c(c5ccccc5n4Cc4c(F)c(F)c(F)c(F)c4F)C[C@@]4(O)[C@@H](C2)N(CC2CC2)CC[C@]314`, the results for the Selectivity ratio in [1] and in assay [2] were 37 and 52, respectively. Besides, the figures for the Ratio in assay [3], in [4] and in assay [5] were 1.4, 0.7 and 52, respectively.

In the case of `Nc1cccc(Cn2c3c(c4ccccc42)C[C@@]2(O)[C@H]4Cc5ccc(O)c6c5[C@@]2(CCN4CC2CC2)[C@H]3O6)c1`, the Selectivity ratio in assay [1] is 111; in assay [2], 100. The Ratio in assay [3] was 1.3; in assay [4], 1.5; in assay [5] it was 148.

With `Nc1ccccc1Cn1c2c(c3ccccc31)C[C@@]1(O)[C@H]3Cc4ccc(O)c5c4[C@@]1(CCN3CC1CC1)[C@H]2O5`, the Selectivity ratio in assay [1] and in [2] was 120 throughout. The Ratio in assay [3] was found to be 1; in assay [4] it was 0.9; in [5], 120.

As to `O=[N+]([O-])c1ccc(Cn2c3c(c4ccccc42)C[C@@]2(O)[C@H]4Cc5ccc(O)c6c5[C@@]2(CCN4CC2CC2)[C@H]3O6)cc1`, the Selectivity ratio in assay [1] and in assay [2] was 38 throughout. Moreover, the Ratio in assay [3] was found to be 0.5; in assay [4] it was 0.4; in assay [5], 38.

For `Oc1ccc2c3c1O[C@H]1c4c(c5ccccc5n4Cc4ccccc4)C[C@@]4(O)[C@@H](C2)N(CC2CC2)CC[C@]314`, the results for the Selectivity ratio in assay [1] and in [2] were 131 and 208, respectively. For the same molecule, the Ratio was 1.6 in assay [3]; 10 in assay [6]; 1.2 in assay [7]; 0.77 in assay [8]; 0.4 in assay [4]; 1.3 in assay [9]. Further, in assay [5], the Ratio turned out to be 208.

For `Nc1ccc(Cn2c3c(c4ccccc42)C[C@@]2(O)[C@H]4Cc5ccc(O)c6c5[C@@]2(CCN4CC2CC2)[C@H]3O6)cc1`, the results for the Selectivity ratio in assay [1] and in [2] were 106 and 188, respectively. Besides, the Ratio came to 2.7 in assay [3]; 5.9 in [6]; 1.1 in assay [7]; 0.64 in assay [8]; 1.5 in [4]; 288 in assay [5].
